Results: ChEMBL document CHEMBL4043093, “2-Oxo-3, 4-dihydropyrimido[4, 5-d]pyrimidinyl derivatives as new irreversible pan fibroblast growth factor receptor (FGFR) inhibitors” (Eur J Med Chem, 2017)

Legend:
[1] = molecular target: Serine/threonine-protein kinase ULK2 (Homo sapiens) (UniProt Q8IYT8); assay: Inhibition of wild-type human partial length ULK2 (M1 to S301 residues) expressed in HEK293 cells assessed as residual activity at 1000 nM after 30 mins by Kinomescan method relative to control; format: cell-based
[2] = molecular target: Discoidin domain-containing receptor 2 (Homo sapiens) (UniProt Q16832); assay: Inhibition of wild-type human partial length DDR2 (V555 to E855 residues) expressed in HEK293 cells assessed as residual activity at 1000 nM after 30 mins by Kinomescan method relative to control; format: cell-based
[3] = molecular target: Myosin-IIIb (Homo sapiens) (UniProt Q8WXR4); assay: Inhibition of wild-type human partial length MYO3B (M1 to D357 residues) expressed in Escherichia coli BL21 assessed as residual activity at 1000 nM after 30 mins by Kinomescan method relative to control
[4] = test system: ALK tyrosine kinase receptor (Homo sapiens), Q9UM73 [L1196M]; assay: Inhibition of wild-type human partial length ALK L1196M mutant (I1088 to E1409 residues) expressed in HEK293 cells assessed as residual activity at 1000 nM after 30 mins by Kinomescan method relative to control; format: cell-based
[5] = molecular target: PDGFRA (platelet-derived growth factor receptor alpha) (Homo sapiens, UniProt P16234); assay: Inhibition of wild-type human partial length PDGFRA (V575 to D1002 residues) expressed in HEK293 cells assessed as residual activity at 1000 nM after 30 mins by Kinomescan method relative to control; format: cell-based; settings: read-out: Activity
[6] = test system: Phosphatidylinositol 4,5-bisphosphate 3-kinase catalytic subunit alpha isoform (Homo sapiens), P42336 [H1047L]; assay: Inhibition of human partial length PIK3CA H1047L mutant (R108 to N1068 residues) expressed in HEK293 cells assessed as residual activity at 1000 nM after 30 mins by Kinomescan method relative to control; format: cell-based
How it was run: (§1)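 KINOMEscan binding panel of 456 kinases, with the test compound at a single concentration of 1 µM. Read-out is Percent Control.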

[7] = test system: Epidermal growth factor receptor (Homo sapiens), P00533 [UNDEFINED MUTATION]; assay: Inhibition of human partial length EGFR L747-E749del/A750P mutant expressed in Escherichia coli BL21 assessed as residual activity at 1000 nM after 30 mins by Kinomescan method relative to control; how it was run: as §1
[8] = molecular target: Serine/threonine-protein kinase tousled-like 1 (Homo sapiens) (UniProt Q9UKI8); assay: Inhibition of wild-type human partial length TLK1 (K447 to A754 residues) expressed in Escherichia coli BL21 assessed as residual activity at 1000 nM after 30 mins by Kinomescan method relative to control
[9] = molecular target: CDK4/Cyclin D3 (Homo sapiens) (UniProt P11802+P30281); assay: Inhibition of wild-type human full length CDK4/cyclinD3 (M1 to E303 residues) expressed in HEK293 cells assessed as residual activity at 1000 nM after 30 mins by Kinomescan method relative to control; format: cell-based
How it was run: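 Single-point screen at a fixed 1 µM, run within a 456-kinase DiscoveRx KINOMEscan panel. Each kinase's read-out is Percent Control, i.e. signal relative to a control without compound. Hits were scored by a Percent Control < 35 cut-off, and an S(35) selectivity score was calculated across the non-mutant kinases.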

[10] = molecular target: Phosphatidylinositol 4-phosphate 5-kinase type-1 alpha (Homo sapiens) (UniProt Q99755); assay: Inhibition of wild-type human full length PIP5K1A (M1 to H562 residues) expressed in Escherichia coli BL21 assessed as residual activity at 1000 nM after 30 mins by Kinomescan method relative to control
How it was run: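 Single-concentration screen at 1 µM against a 456-kinase panel (KINOMEscan). Read-out is Percent Control for each kinase. Across the 403 non-mutant kinases, an S(35) selectivity score was derived as the fraction of kinases with Percent Control < 35.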

[11] = molecular target: Serine/threonine-protein kinase Nek10 (Homo sapiens) (UniProt Q6ZWH5); assay: Inhibition of wild-type human partial length NEK10 (L488 to R809 residues) expressed in HEK293 cells assessed as residual activity at 1000 nM after 30 mins by Kinomescan method relative to control; format: cell-based
[12] = molecular target: Serine/threonine-protein kinase MARK1 (Homo sapiens) (UniProt Q9P0L2); assay: Inhibition of wild-type human partial length MARK1 (Q30 to T341 residues) expressed in Escherichia coli BL21 assessed as residual activity at 1000 nM after 30 mins by Kinomescan method relative to control
[13] = molecular target: Serine/threonine-protein kinase TAO3 (Homo sapiens) (UniProt Q9H2K8); assay: Inhibition of wild-type human partial length TAOK3 (M1 to T316 residues) expressed in HEK293 cells assessed as residual activity at 1000 nM after 30 mins by Kinomescan method relative to control; format: cell-based
[14] = molecular target: 3-phosphoinositide-dependent protein kinase 1 (Homo sapiens) (UniProt O15530); assay: Inhibition of wild-type human full length PDPK1 (M1 to Q556 residues) expressed in Escherichia coli BL21 assessed as residual activity at 1000 nM after 30 mins by Kinomescan method relative to control
How it was run: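 Single-concentration screen at 1 µM across a 456-kinase KINOMEscan panel. The read-out is Percent Control for each kinase.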

[15] = test system: Tyrosine-protein kinase ABL1 (Homo sapiens), P00519 [F317I]; assay: Inhibition of human non-phosphorylated ABL1 F317I mutant (S229 to K512 residues) expressed in HEK293 cells assessed as residual activity at 1000 nM after 30 mins by Kinomescan method relative to control; format: cell-based; how it was run: as §1
[16] = molecular target: Serine/threonine-protein kinase MARK2 (Homo sapiens) (UniProt Q7KZI7); assay: Inhibition of wild-type human partial length MARK2 (M1 to R450 residues) expressed in Escherichia coli BL21 assessed as residual activity at 1000 nM after 30 mins by Kinomescan method relative to control
[17] = molecular target: Serine/threonine-protein kinase 24 (Homo sapiens) (UniProt Q9Y6E0); assay: Inhibition of wild-type human partial length MST3 (A30 to S311 residues) expressed in Escherichia coli BL21 assessed as residual activity at 1000 nM after 30 mins by Kinomescan method relative to control
[18] = test system: ALK tyrosine kinase receptor (Homo sapiens), Q9UM73 [C1156Y]; assay: Inhibition of wild-type human partial length ALK C1156Y mutant (I1088 to E1409 residues) expressed in HEK293 cells assessed as residual activity at 1000 nM after 30 mins by Kinomescan method relative to control; format: cell-based
[19] = molecular target: Serine/threonine-protein kinase pim-2 (Homo sapiens) (UniProt Q9P1W9); assay: Inhibition of wild-type human partial length PIM2 (M1 to E291 residues) expressed in Escherichia coli BL21 assessed as residual activity at 1000 nM after 30 mins by Kinomescan method relative to control
[20] = molecular target: Dual specificity mitogen-activated protein kinase kinase 5 (Homo sapiens) (UniProt Q13163); assay: Inhibition of wild-type human partial length MEK5 (L98 to P448 residues) expressed in HEK293 cells assessed as residual activity at 1000 nM after 30 mins by Kinomescan method relative to control; format: cell-based
Chain of Dual specificity mitogen-activated protein kinase kinase 5 (Homo sapiens) (Q13163 whole entry, the tested form may be a part): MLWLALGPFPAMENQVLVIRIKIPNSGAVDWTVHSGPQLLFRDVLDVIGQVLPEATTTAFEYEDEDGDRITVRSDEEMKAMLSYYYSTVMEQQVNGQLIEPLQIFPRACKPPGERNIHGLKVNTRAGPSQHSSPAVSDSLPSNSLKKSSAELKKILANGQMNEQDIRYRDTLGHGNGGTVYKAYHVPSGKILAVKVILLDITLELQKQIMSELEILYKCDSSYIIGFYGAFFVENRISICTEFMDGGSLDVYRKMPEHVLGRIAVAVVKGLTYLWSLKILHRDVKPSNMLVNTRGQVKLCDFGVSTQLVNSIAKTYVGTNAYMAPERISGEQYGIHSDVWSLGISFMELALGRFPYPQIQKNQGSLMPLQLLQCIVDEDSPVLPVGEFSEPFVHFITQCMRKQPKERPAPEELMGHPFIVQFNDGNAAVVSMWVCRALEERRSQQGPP

Chain of Serine/threonine-protein kinase MARK2 (Homo sapiens) (Q7KZI7 whole entry, the tested form may be a part): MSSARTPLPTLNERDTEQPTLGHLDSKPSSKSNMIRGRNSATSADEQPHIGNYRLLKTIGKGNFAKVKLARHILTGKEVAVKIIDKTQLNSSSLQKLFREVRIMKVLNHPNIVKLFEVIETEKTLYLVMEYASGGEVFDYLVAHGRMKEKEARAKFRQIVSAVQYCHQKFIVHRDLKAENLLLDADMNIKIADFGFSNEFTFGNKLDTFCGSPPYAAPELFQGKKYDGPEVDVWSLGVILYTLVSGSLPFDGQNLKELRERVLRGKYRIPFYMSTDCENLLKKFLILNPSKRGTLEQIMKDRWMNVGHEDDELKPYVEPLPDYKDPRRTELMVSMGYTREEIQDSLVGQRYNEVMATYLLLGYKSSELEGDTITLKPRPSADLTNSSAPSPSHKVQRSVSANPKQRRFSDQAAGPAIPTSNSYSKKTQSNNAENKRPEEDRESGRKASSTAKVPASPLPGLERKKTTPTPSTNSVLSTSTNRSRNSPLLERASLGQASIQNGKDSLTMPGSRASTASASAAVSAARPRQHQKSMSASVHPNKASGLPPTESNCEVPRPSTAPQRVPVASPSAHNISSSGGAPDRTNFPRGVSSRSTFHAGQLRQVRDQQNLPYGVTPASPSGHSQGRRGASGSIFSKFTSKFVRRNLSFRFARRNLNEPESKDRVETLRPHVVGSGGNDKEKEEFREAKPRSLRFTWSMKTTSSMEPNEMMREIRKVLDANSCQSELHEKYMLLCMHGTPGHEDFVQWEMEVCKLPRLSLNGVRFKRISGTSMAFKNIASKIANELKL
Chain of Phosphatidylinositol 4,5-bisphosphate 3-kinase catalytic subunit alpha isoform (Homo sapiens), P42336 [H1047L] (P42336 whole entry H1047L, the tested form may be a part, canonical isoform): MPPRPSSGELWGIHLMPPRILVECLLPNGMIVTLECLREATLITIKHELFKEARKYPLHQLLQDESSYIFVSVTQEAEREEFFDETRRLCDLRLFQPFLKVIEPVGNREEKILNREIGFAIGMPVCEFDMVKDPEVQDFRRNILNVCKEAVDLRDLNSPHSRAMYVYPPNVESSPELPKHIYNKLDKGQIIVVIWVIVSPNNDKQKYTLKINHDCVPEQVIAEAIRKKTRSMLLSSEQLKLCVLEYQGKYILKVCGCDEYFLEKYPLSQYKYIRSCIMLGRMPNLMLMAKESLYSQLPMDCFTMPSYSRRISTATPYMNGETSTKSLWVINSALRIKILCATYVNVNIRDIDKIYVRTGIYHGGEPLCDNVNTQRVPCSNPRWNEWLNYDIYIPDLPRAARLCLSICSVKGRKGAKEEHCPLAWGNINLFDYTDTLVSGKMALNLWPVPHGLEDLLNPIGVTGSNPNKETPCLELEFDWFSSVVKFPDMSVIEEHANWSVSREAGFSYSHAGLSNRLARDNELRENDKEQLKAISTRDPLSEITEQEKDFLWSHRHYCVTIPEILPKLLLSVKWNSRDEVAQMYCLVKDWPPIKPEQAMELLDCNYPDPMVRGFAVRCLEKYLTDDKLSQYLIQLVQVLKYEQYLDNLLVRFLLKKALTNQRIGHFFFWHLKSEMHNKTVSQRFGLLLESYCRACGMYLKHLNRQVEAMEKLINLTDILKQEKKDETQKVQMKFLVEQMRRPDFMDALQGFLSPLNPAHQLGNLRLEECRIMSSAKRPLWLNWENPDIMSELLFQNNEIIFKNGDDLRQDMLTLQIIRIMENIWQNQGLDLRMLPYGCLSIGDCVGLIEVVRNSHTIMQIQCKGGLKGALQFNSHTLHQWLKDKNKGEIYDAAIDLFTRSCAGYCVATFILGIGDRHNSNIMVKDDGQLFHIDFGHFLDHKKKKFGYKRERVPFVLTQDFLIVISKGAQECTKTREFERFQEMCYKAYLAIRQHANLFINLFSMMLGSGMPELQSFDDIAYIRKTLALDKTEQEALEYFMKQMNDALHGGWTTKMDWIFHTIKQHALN
Chain of Serine/threonine-protein kinase TAO3 (Homo sapiens) (Q9H2K8 whole entry, the tested form may be a part): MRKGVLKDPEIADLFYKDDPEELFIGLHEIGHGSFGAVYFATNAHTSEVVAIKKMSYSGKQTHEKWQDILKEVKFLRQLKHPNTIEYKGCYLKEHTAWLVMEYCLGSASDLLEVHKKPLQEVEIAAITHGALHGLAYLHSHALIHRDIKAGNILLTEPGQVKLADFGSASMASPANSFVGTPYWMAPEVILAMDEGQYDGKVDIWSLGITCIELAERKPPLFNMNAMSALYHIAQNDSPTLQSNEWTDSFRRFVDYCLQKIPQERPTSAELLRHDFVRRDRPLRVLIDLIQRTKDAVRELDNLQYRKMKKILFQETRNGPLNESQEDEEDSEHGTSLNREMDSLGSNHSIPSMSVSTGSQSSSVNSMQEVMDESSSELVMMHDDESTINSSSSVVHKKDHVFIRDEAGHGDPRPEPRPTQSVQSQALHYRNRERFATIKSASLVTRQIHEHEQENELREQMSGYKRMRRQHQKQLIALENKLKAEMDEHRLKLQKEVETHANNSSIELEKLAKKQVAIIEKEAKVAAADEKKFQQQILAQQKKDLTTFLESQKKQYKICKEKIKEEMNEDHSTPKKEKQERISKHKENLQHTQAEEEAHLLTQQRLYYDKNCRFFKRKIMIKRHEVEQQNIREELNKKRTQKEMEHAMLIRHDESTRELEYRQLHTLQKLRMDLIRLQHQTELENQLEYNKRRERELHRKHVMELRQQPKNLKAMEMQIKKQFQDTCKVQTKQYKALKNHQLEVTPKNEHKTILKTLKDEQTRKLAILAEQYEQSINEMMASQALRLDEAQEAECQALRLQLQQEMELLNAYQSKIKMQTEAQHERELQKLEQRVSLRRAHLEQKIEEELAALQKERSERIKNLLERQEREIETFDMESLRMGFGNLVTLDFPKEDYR
Chain of 3-phosphoinositide-dependent protein kinase 1 (Homo sapiens) (O15530 whole entry, the tested form may be a part): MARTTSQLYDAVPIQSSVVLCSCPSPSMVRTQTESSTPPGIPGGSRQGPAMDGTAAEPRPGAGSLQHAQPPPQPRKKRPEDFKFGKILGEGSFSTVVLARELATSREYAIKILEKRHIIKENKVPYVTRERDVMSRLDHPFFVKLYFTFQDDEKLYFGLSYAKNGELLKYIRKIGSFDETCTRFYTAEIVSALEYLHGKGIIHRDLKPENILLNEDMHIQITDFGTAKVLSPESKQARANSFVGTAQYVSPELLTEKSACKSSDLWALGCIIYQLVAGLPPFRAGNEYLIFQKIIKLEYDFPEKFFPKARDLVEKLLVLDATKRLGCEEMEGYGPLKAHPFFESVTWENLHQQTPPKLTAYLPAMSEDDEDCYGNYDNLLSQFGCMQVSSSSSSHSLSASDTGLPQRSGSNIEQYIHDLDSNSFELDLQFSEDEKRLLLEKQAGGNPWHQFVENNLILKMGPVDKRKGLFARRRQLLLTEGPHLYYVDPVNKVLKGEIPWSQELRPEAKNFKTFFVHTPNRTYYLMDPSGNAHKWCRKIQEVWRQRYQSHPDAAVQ
Chain of Serine/threonine-protein kinase Nek10 (Homo sapiens) (Q6ZWH5 whole entry, the tested form may be a part): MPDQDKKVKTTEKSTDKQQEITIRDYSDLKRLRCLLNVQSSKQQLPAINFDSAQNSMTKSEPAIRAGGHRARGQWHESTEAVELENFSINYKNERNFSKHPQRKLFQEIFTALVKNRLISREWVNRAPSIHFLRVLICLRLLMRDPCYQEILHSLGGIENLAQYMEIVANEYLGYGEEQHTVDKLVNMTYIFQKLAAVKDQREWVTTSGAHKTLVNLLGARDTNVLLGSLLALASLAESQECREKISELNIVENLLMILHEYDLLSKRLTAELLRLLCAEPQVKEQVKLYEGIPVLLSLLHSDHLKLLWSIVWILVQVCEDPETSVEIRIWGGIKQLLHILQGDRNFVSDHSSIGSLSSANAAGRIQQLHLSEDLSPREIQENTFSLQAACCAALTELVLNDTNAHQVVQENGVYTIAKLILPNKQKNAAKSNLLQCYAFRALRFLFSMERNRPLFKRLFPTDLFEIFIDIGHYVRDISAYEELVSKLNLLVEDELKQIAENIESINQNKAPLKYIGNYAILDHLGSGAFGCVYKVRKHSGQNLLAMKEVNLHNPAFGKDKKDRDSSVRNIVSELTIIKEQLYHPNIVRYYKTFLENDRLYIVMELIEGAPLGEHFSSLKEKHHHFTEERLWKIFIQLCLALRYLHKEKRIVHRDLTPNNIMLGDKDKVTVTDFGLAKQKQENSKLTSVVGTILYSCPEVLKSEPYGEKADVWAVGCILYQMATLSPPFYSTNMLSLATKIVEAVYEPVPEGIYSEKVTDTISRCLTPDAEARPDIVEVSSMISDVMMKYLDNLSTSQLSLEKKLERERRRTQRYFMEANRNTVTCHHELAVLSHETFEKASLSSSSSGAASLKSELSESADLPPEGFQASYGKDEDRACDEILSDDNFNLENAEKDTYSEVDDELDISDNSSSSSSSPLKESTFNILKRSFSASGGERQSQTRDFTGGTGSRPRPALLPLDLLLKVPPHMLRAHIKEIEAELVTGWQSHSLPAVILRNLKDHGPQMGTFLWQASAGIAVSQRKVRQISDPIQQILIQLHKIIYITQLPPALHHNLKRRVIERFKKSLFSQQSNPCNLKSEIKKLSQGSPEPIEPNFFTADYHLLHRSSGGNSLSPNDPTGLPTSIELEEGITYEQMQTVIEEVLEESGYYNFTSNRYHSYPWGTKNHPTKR

For COc1cc(OC)c(Cl)c(N2Cc3cnc(Nc4ccc(F)cc4)nc3N(C3CCN(C(=O)/C=C/CN(C)C)CC3)C2=O)c1Cl, which Activity [1] is on record?
The Activity was 100%.

What about the Activity [2] of the same molecule?
The Activity was 77%.

What about the Activity [3] of the same molecule?
Its Activity is 100%.

And the Activity [4]?
Its Activity is 92%.

What about the activity at 0.5 h, 1 µM [5] of the same molecule?
Its activity at 0.5 h, 1 µM is 62%.

What about the Activity [6] of the same molecule?
Its Activity is 100%.

What about the Activity [7] of the same molecule?
The Activity was 96%.

What about the Activity [8] of the same molecule?
The Activity was 100%.

What about the Activity [9] of the same molecule?
The Activity was 100%.

What about the Activity [10] of the same molecule?
The Activity was 100%.

What about the Activity [11] of the same molecule?
Its Activity is 86%.

And the Activity [12]?
Its Activity is 99%.

What about the Activity [13] of the same molecule?
Its Activity is 36%.

What about the Activity [14] of the same molecule?
Its Activity is 67%.

And the Activity [15]?
The Activity was 100%.

And the Activity [16]?
The Activity was 90%.

What about the Activity [17] of the same molecule?
Its Activity is 68%.

And the Activity [18]?
The Activity was 68%.

What about the Activity [19] of the same molecule?
Its Activity is 83%.

And the Activity [20]?
The Activity was 90%.
